Experimental data published in ChEMBL document CHEMBL1141748, “Nocardimicins A, B, C, D, E, and F, siderophores with muscarinic M3 receptor inhibiting activity from Nocardia sp. TP-A0674” (J Nat Prod, 2005).
pIC50, pKi: −log10 of the molar value.

Tests used:
[1] = biological target: Muscarinic acetylcholine receptor M3 (Homo sapiens, UniProt P20309); experiment: Displacement of [3H]NMS from human muscarinic M3 receptor expressed in insect Sf9 cells
Procedure, shortened: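 Competition binding used Sf9 membranes stably expressing human M3, incubated with 0.29 nM [3H]-NMS (assay Kd 0.078 nM, Bmax 3.2 pmol/mg protein) in 50 mM Tris-HCl, 10 mM MgCl2, 1 mM EDTA, pH 7.4, 25 °C, 1 h. Nonspecific binding was set with 1 µM atropine. IC50 was taken from competition curves and converted to apparent Ki by Cheng-Prusoff.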

[2] = biological target: T1, Muscarinic acetylcholine receptor M4 (Homo sapiens, UniProt P08173); experiment: Binding affinity to human muscarinic M4 receptor expressed in insect Sf9 cells
T1 sequence (P08173 whole entry): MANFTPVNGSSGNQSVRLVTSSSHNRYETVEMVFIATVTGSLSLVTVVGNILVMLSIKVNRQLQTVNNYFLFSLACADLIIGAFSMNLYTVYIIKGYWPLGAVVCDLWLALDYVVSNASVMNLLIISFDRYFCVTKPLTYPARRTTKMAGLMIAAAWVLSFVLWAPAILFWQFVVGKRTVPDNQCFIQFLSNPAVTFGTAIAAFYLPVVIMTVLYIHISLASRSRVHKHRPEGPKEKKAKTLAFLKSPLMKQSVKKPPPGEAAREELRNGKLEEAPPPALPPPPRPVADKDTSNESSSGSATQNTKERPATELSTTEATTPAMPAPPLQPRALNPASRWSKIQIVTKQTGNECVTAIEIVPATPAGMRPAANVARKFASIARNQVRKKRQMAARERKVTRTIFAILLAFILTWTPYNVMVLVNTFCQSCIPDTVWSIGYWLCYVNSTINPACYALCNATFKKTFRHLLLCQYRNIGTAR
Procedure, shortened: (§1)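 Membranes from Sf9 insect cells stably expressing the human receptor were incubated with 0.29 nM [3H]-NMS in 50 mM Tris-HCl, 10 mM MgCl2, 1 mM EDTA, pH 7.4, for 1 h at 25 °C. Nonspecific binding was defined with 1 µM atropine. IC50 was taken from competition curves and converted to apparent Ki by Cheng-Prusoff.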

[3] = biological target: T2, Muscarinic acetylcholine receptor M1 (Homo sapiens, UniProt P11229); experiment: Binding affinity to human muscarinic M1 receptor expressed in insect Sf9 cells; procedure, shortened: as §1
T2 sequence (P11229 whole entry): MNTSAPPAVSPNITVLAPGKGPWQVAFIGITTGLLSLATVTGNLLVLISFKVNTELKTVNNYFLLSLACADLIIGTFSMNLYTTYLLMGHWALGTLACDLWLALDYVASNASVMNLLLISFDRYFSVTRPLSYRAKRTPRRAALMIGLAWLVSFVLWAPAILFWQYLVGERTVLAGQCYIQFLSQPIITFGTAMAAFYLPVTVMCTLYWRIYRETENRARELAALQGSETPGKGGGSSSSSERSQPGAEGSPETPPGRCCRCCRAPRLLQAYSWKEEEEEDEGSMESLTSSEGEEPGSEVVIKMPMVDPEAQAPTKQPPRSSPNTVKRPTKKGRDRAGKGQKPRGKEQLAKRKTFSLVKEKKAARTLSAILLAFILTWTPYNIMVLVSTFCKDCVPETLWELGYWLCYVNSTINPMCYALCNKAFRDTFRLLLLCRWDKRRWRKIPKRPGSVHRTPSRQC

[4] = biological target: T3, Muscarinic acetylcholine receptor M5 (Homo sapiens, UniProt P08912); experiment: Binding affinity to human muscarinic M5 receptor expressed in insect Sf9 cells; procedure, shortened: as §1
T3 sequence (P08912 whole entry): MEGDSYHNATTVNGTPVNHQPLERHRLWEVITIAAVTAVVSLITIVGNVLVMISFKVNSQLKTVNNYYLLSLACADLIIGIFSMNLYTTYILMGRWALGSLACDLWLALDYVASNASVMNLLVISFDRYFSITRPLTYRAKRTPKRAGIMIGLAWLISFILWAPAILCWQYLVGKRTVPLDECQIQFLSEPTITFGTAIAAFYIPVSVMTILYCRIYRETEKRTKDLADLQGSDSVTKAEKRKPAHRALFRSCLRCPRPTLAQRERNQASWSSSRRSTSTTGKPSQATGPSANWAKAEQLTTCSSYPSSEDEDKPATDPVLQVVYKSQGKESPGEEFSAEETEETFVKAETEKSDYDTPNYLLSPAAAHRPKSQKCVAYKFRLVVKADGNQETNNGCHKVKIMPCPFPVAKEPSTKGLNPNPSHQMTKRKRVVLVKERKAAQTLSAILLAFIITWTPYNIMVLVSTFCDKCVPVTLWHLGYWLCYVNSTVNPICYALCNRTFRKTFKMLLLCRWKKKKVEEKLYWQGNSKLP

[5] = biological target: T4, Muscarinic acetylcholine receptor M2 (Homo sapiens, UniProt P08172); experiment: Binding affinity to human muscarinic M2 receptor expressed in insect Sf9 cells; procedure, shortened: as §1
T4 sequence (P08172 whole entry): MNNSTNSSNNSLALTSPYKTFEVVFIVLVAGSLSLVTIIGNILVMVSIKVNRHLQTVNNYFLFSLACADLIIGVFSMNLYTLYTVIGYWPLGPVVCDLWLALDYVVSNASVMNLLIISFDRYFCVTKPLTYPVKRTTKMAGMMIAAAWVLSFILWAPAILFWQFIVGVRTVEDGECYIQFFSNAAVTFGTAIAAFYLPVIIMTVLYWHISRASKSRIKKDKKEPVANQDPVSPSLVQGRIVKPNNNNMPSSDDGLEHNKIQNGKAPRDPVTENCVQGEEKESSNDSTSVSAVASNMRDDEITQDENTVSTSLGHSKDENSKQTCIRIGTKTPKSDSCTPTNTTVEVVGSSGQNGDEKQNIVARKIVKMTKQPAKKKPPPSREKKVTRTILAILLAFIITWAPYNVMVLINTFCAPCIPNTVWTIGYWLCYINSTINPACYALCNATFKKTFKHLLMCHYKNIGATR

Muscarinic acetylcholine receptor M3, sequence (P20309 whole entry): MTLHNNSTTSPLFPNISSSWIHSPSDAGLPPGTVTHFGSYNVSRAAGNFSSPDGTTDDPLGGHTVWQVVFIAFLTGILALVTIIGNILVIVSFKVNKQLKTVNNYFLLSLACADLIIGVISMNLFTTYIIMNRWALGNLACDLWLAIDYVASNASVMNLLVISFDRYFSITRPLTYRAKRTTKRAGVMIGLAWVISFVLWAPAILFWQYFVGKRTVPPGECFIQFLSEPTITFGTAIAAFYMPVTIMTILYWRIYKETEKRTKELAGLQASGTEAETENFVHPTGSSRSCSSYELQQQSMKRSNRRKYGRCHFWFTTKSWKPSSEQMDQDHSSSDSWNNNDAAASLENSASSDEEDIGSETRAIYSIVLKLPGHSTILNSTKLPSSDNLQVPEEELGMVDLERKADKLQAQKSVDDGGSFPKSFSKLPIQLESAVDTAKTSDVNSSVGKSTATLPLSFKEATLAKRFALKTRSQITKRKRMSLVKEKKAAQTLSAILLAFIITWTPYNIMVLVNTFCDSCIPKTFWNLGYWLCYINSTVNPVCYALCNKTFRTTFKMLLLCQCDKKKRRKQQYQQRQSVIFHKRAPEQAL

| Compound | pIC50 [1] | pKi [1] | further results |
| --- | --- | --- | --- |
| CCCCCCCCCC(OC(=O)C(CCCCN(O)C(C)=O)NC(=O)c1coc(-c2ccccc2O)n1)C(C)C(=O)NC1CCCCN(O)C1=O (stereo not given) [NOCARDIMICIN A] | 5.23 | 5.90 |  |
| CCCCCCCCCCCC(OC(=O)C(CCCCN(O)C(C)=O)NC(=O)c1coc(-c2ccccc2O)n1)C(C)C(=O)NC1CCCCNC1=O (stereo not given) [NOCARDIMICIN C] | 5.33 | 6.00 |  |
| CCCCCCCCCCCCCC(OC(=O)C(CCCCN(O)C(C)=O)NC(=O)c1coc(-c2ccccc2O)n1)C(C)C(=O)NC1CCCCN(O)C1=O (stereo not given) [NOCARDIMICIN D] | 5.96 | 6.64 |  |

The remaining compounds from weak to strong by pIC50 [1], led by results:

| pIC50 [1] | pKi [1] | Compound | further results |
| --- | --- | --- | --- |
| 5.20 | 5.88 | CCCCCCCCCCCCCCCC(OC(=O)C(CCCCN(O)C(C)=O)NC(=O)c1coc(-c2ccccc2O)n1)C(C)C(=O)NC1CCCCN(O)C1=O (stereo not given) [NOCARDIMICIN F] |  |
| 5.34 | 6.01 | CCCCCCCCCCCCCC(OC(=O)C(CCCCN(O)C(C)=O)NC(=O)c1coc(-c2ccccc2O)n1)C(C)C(=O)NC1CCCCNC1=O (stereo not given) [NOCCARDIMICIN E] |  |
| 6.20 | 6.89 | CCCCCCCCCCCC(OC(=O)C(CCCCN(O)C(C)=O)NC(=O)c1coc(-c2ccccc2O)n1)C(C)C(=O)NC1CCCCN(O)C1=O (stereo not given) [NOCARDIMICIN B] | pIC50 [2]: 5.98; pKi [2]: 6.85; pIC50 [3]: 5.69; pKi [3]: 6.31; pIC50 [4]: 5.79; pKi [4]: 5.93; pIC50 [5]: 5.75; pKi [5]: 6.20 |
